Source: ChEMBL document CHEMBL1143874, “Diazen-1-ium-1,2-diolated and nitrooxyethyl nitric oxide donor ester prodrugs of anti-inflammatory (E)-2-(aryl)-3-(4-methanesulfonylphenyl)acrylic acids: synthesis, cyclooxygenase inhibition, and nitric oxide release studies” (Bioorg Med Chem, 2008)

Assays:
[1] = molecular target: T1, Prostaglandin G/H synthase 1 (Ovis aries, UniProt P05979); assay: Inhibition of ovine COX1 by enzyme immunoassay
T1 sequence (P05979 whole entry): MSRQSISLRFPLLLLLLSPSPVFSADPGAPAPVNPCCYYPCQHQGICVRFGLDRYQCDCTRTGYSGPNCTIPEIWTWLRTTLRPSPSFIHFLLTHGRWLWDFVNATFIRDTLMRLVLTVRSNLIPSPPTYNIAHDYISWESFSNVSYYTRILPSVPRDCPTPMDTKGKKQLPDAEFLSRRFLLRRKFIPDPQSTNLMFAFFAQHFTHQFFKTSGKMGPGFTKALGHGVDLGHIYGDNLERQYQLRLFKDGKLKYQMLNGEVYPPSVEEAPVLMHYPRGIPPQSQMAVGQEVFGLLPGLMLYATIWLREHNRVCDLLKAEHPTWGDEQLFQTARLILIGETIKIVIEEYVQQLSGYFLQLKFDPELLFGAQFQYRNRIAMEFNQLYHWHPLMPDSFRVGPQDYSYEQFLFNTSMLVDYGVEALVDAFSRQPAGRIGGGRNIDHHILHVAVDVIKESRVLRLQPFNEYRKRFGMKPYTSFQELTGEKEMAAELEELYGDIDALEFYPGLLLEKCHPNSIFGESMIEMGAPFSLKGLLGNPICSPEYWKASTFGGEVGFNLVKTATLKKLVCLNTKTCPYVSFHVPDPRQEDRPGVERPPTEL

[2] = Nitric oxide release in PBS at pH 7.4 in 37 degC after 1.5 hrs; format: functional; design: concentration or dose not given beside the values
In short: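 Test compound at 1.0 · 10^-2 mM in phosphate buffer pH 7.4, incubated 37 °C for 1.5 h. Nitrite was quantified by Griess reaction. % NO released is relative to a theoretical maximum of 2 mol NO/mol for diazeniumdiolates, 1 mol/mol for nitrooxyethyl esters and 3 mol/mol for glycerol trinitrate. Mean of 3 measurements.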

[3] = tested on: Serum; assay: Nitric oxide in rat serum at pH 7.4 in 37 degC after 1.5 hrs; format: ADME, cell-free; design: concentration or dose not given beside the values; settings: pH 7.4, 1.5 h
In short: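 Test compound at 1.0 · 10^-2 mM in phosphate buffer pH 7.4 with 90 µL rat serum added, incubated 37 °C for 1.5 h. Nitrite measured by Griess reaction. % NO released is relative to a theoretical maximum of 2 mol NO/mol for diazeniumdiolates and 1 mol/mol for nitrooxyethyl esters. Mean of 3 measurements.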

[4] = species on record: Ovis aries; assay: Selectivity index, ratio of IC50 for ovine COX1 to IC50 for ovine COX2
In short: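 Ovine COX-1 and COX-2 IC50s were measured by enzyme immunoassay kit. Deviation from the mean was <10%. The index is COX-1 IC50/COX-2 IC50.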

[5] = Nitric oxide release in PBS in presence of 5 mM L-cysteine at pH 7.4 in 37 degC after 1.5 hrs; format: functional
In short: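 Phosphate buffer pH 7.4 containing 5.0 mM L-cysteine, with test compound at 1.0 · 10^-2 mM, kept at 37 °C for 1.5 h. Nitrite was determined by Griess reaction. % NO released is relative to a theoretical maximum of 1 mol NO/mol for nitrooxyethyl esters. Mean of 3 measurements.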

Row | SMILES | IC50 [1] [nM] | Activity [2] [%] | Activity [3] [%] | Ratio IC50 [4] | Activity [5] [%]
1 | CS(=O)(=O)c1ccc(/C=C(/C(=O)O)c2ccc(F)cc2)cc1 | 400 |  |  |  | 
2 | CC(=O)OCO/N=[N+](\[O-])N(C)CCOC(=O)/C(=C/c1ccc(S(C)(=O)=O)cc1)c1ccc(F)cc1 |  | 3.6 | 82.1 |  | 
3 | CS(=O)(=O)c1ccc(/C=C(/C(=O)O)c2ccccc2)cc1 | 1500 |  |  | 0.5 | 
4 | COc1ccc(/C(=C\c2ccc(S(C)(=O)=O)cc2)C(=O)O)cc1 | 31600 |  |  |  | 
5 | CS(=O)(=O)c1ccc(/C=C(/C(=O)OCCO[N+](=O)[O-])c2ccc(Br)cc2)cc1 | 370 | 1 |  |  | 10.1
6 | CS(=O)(=O)c1ccc(/C=C(/C(=O)OCCO[N+](=O)[O-])c2ccc(F)cc2)cc1 | 1600 | 3.3 |  |  | 7.6
7 | COc1ccc(/C(=C\c2ccc(S(C)(=O)=O)cc2)C(=O)OCCN(C)/[N+]([O-])=N/OCOC(C)=O)cc1 |  | 3.9 | 77.6 |  | 
8 | CC(=O)OCO/N=[N+](\[O-])N(C)CCOC(=O)/C(=C/c1ccc(S(C)(=O)=O)cc1)c1ccc(Br)cc1 |  | 3.5 | 76.2 |  | 
9 | CS(=O)(=O)c1ccc(/C=C(/C(=O)O)c2ccc(Br)cc2)cc1 | 880 |  |  |  | 
10 | CC(=O)OCO/N=[N+](\[O-])N(C)CCOC(=O)/C(=C/c1ccc(S(C)(=O)=O)cc1)c1ccccc1 |  | 4.8 | 83 |  | 
11 | O=[N+]([O-])OCC(CO[N+](=O)[O-])O[N+](=O)[O-] |  | 2.8 |  |  | 10.1
12 | CS(=O)(=O)c1ccc(/C=C(/C(=O)OCCO[N+](=O)[O-])c2ccccc2)cc1 | 6200 | 3 |  |  | 8.5
13 | COc1ccc(/C(=C\c2ccc(S(C)(=O)=O)cc2)C(=O)OCCO[N+](=O)[O-])cc1 | 1100 | 1.4 |  |  | 9.2
14 | CN(CCO)/[N+]([O-])=N/[O-].[Na+] |  | 84.9 | 85 |  | 
